Compound activity (PubChem BioAssay)
CendR NRP1 mod: modulators of CendR peptide binding to NRP-1, primary screen, biochemical, fluorescence polarization, uHTS. Neuropilin-1 (Homo sapiens), O14786. FAM-RPARPAR peptide binding to NRP-1. inhibition, % at 25 µM. 360,000 tested, 0.85% active. AID 602438, 2012;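 active means inhibition or corrected inhibition above about 18%, plus a signal ratio from 0.5 to 1.5, limit read from the data, passing the limit was not always enough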
Yeast superoxide: reduction of superoxide in aged yeast, primary screen, HTS; S. cerevisiae aged cells, superoxide DHE fluorescence; hits give low values; superoxide response (% of plate mean), % at 10 µM; 330,000 tested, 0.18% active; AID 2690, 2010;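 active means superoxide response under a set limit, about three screen SD below normal, cut at about 65% in these data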;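 further: yeast aged for seven days with compound at 30 °C before DHE staining; 100% = average MFI of all compound-treated wells on the plate with controls excluded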
AI-2 QS modul: Vibrio harveyi AI-2 quorum sensing modulators, primary screen, JMH597 strain, luminescence/OD600 ratio. Vibrio harveyi JMH597 AI-2 luminescence/OD600 ratio, 9 h; hits give low values; strain lacks LuxN and CqsS sensors; 0 = neutral-control median. activity change, % at 7.5 µM. 300,000 tested, 0.4% active; in the data active means activity change below about -75%, passing the limit was not always enough; inconclusive means no clear call, values can overlap the other calls;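 further: luminescence divided by OD600 gain over 9 h not by final OD600 alone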
HIF activator: HIF pathway transcriptional activators, primary screen, cell-based, U2OS HRE-luciferase, luminescence; activation, % at 7.5 µM (by protocol); 300,000 tested, 0.32% active; U2OS HRE-luciferase reporter; normalized: DMSO 0%, desferrioxamine 100%;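 active means mean activation of at least 10% of the iron chelator positive control signal, with at least half of replicates also reaching 10%; inconclusive means mean and replicate majority disagree about reaching 10%; inactive means mean and most replicates under 10%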
T cruzi inh: inhibitors of intracellular T. cruzi growth, primary screen, luminescence, NIH3T3 host cells | T. cruzi beta-gal in NIH3T3, 90 h | 300,000 tested, 1.4% active | AID 1885, 2009 | inhibition, % (no concentration beside the values);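 active means mean inhibition across valid replicates above about 55%, limit read from the data; inconclusive means mean below that limit but half or more replicates reach it; inactive means mean below it, under half of replicates reach it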;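 further: signal also drops with host cell toxicity which is not excluded here; 0% = plate median of DMSO wells and 100% = zero luminescence signal; higher percent means less beta-gal luminescence so fewer parasites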
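System – NIH/3T3 host cells with β-galactosidase reporter T. cruzi · Doses – single 50 nL compound addition per well in DMSO · Reagent – 5000 T. cruzi trypomastigotes/well · Medium – Low-serum DMEM with 2% FBS · Timing – ≥90 h infection period, 3 h prior cell attachment · Evaluation – parasite load inhibition, % · Technique – GalScreen luminescence, 60 min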
V-ATPase pH: regulators of yeast V-ATPase proton pumping, primary screen, pHLuorin cytosolic pH fluorescence. S. cerevisiae. response, % at 10 µM. 350,000 tested, 0.37% active; in the data active means response mostly above about 7.3%, no sharp cut-off; inactive means mostly below about 5.4%; further: actives read high
Active calls of the source: *. Sampled rows, rich in hits. Any-hit rate of the full collection: about 3%.

Results for CCN1CCN(c2oc(COc3ccc(-c4ccccc4)cc3)nc2C#N)CC1 ?
CendR NRP1 mod: 9; Yeast superoxide: 100; AI-2 QS modul: -8; HIF activator: 1; T cruzi inh: 61*; V-ATPase pH: -2

What do the screens show for `Cc1cc(C(=O)N2CCCC(N3CCN(c4cccc(C(F)(F)F)c4)CC3)C2)no1` (stereo unspecified)?
CendR NRP1 mod: 9; Yeast superoxide: 99; AI-2 QS modul: 13; HIF activator: 0; T cruzi inh: -10; V-ATPase pH: -4

Results for Cc1cccc(C)c1NC(=O)c1ccccc1C(=O)O ?
CendR NRP1 mod: 10; Yeast superoxide: 88; AI-2 QS modul: 19; HIF activator: 0; T cruzi inh: -2; V-ATPase pH: 1

How did Cc1ccc(NC(=O)CN2CCN(c3ccccn3)CC2)cc1S(=O)(=O)N(C)C do in these assays?
CendR NRP1 mod: 10; Yeast superoxide: 97; AI-2 QS modul: 1; HIF activator: 0; T cruzi inh: 7; V-ATPase pH: -2

How did CSc1ncccc1C(=O)OCC(=O)Nc1ccc(C)c(S(=O)(=O)N2CCOCC2)c1 do in these assays?
CendR NRP1 mod: 20*; Yeast superoxide: 97; V-ATPase pH: 0

Results for COc1cccc(C(=O)O/N=C(\N)Cc2ccc(Cl)cc2)c1 ?
CendR NRP1 mod: -1; Yeast superoxide: 102; AI-2 QS modul: -92*; HIF activator: 1; T cruzi inh: 3; V-ATPase pH: -1

Results for CN1CCN(S(=O)(=O)c2cnccc2N2CCN(c3cccc(Cl)c3)CC2)CC1 ?
CendR NRP1 mod: -2; Yeast superoxide: 115; AI-2 QS modul: 11; HIF activator: 0; T cruzi inh: 56*; V-ATPase pH: 3

Results for COc1ccc(-c2csc3ncnc(N4CCN(S(=O)(=O)c5ccc(C)c(C)c5)CC4)c23)cc1 ?
CendR NRP1 mod: -19; Yeast superoxide: 102; AI-2 QS modul: 23; HIF activator: -2; T cruzi inh: 55*; V-ATPase pH: 0

Results for CCC(C)N(CC(=O)Nc1cccc(C)c1C)C(=O)CCl (stereo unspecified) ?
CendR NRP1 mod: -1; Yeast superoxide: 90; AI-2 QS modul: 22; HIF activator: -1; T cruzi inh: 69*; V-ATPase pH: -3

Results for CC(=O)N(Cc1cc(=O)[nH]c2ccccc12)c1ccc(C)cc1 ?
CendR NRP1 mod: 15; Yeast superoxide: 109; AI-2 QS modul: 16; HIF activator: 0; T cruzi inh: -2; V-ATPase pH: -4

Results for O=C(CCCc1ccccc1)Nc1ccccn1 ?
CendR NRP1 mod: -4; Yeast superoxide: 115; AI-2 QS modul: 5; HIF activator: 15*; T cruzi inh: 5; V-ATPase pH: -1

Results for Cc1cnc(C(=O)N(c2ccc(N3CCOCC3)cc2)C2C(=O)Nc3ccccc3N=C2c2ccc3c(c2)OCO3)cn1 (stereo unspecified) ?
CendR NRP1 mod: 5

Results for CCN(CC)c1ccc(N=Cc2ccccc2[N+](=O)[O-])cc1 ?
CendR NRP1 mod: -13; Yeast superoxide: 104; AI-2 QS modul: 20; HIF activator: -1; T cruzi inh: 74*; V-ATPase pH: 2

What do the screens show for `O=C(Nc1cccc(F)c1)NC1(C(=O)N2CCC(O)CC2)CCCCC1`?
CendR NRP1 mod: 24*; Yeast superoxide: 101; HIF activator: 0; T cruzi inh: -10; V-ATPase pH: 2

Results for O=C(NCC(=O)N1CCCC1)c1ccccc1F ?
CendR NRP1 mod: -10; Yeast superoxide: 83; AI-2 QS modul: 35; HIF activator: 1; T cruzi inh: -13; V-ATPase pH: -6

What do the screens show for `O=C1CC(N2CCC(Cc3ccccc3)CC2)C(=O)N1CCc1ccccc1` (stereo unspecified)?
CendR NRP1 mod: -6; Yeast superoxide: 98; AI-2 QS modul: 6; HIF activator: 0; T cruzi inh: 19; V-ATPase pH: 10*

What do the screens show for `Cc1ccc(SCC(=O)N2CC(C)OC(C)C2)cc1` (stereo unspecified)?
CendR NRP1 mod: 3; Yeast superoxide: 94; AI-2 QS modul: 19; HIF activator: 0; T cruzi inh: -9; V-ATPase pH: -5

How did Nn1c(SCc2ccccc2)nnc1-c1ccccn1 do in these assays?
CendR NRP1 mod: -6; Yeast superoxide: 109; AI-2 QS modul: -35; HIF activator: 1; T cruzi inh: 10; V-ATPase pH: -2

Results for Cc1cccc(NC(=O)c2cc(-c3ccco3)nc3ccccc23)n1 ?
CendR NRP1 mod: -45; Yeast superoxide: 110; AI-2 QS modul: 6; HIF activator: 0; T cruzi inh: -12; V-ATPase pH: 0

What do the screens show for `O=C(Nc1ccc(F)c(Cl)c1)C1CC(=O)N(Cc2ccco2)C1` (stereo unspecified)?
CendR NRP1 mod: 2; Yeast superoxide: 85; V-ATPase pH: 3

How did Cc1nnc(NC(=O)CSc2ncnc3c2cnn3-c2ccccc2C)s1 do in these assays?
CendR NRP1 mod: 3; Yeast superoxide: 103; AI-2 QS modul: 7; HIF activator: -1; T cruzi inh: -5; V-ATPase pH: 1

How did NS(=O)(=O)c1ccc(Nc2c([N+](=O)[O-])cncc2[N+](=O)[O-])cc1 do in these assays?
CendR NRP1 mod: 1; Yeast superoxide: 110; AI-2 QS modul: -93*; HIF activator: -1; T cruzi inh: 36; V-ATPase pH: -2

What do the screens show for `NNc1ccc([N+](=O)[O-])c2[nH][nH]c(=O)c12`?
CendR NRP1 mod: 29*; V-ATPase pH: 0

Results for O=C(CN(c1cccc(Br)c1)S(=O)(=O)c1ccccc1)N/N=C/c1cc([N+](=O)[O-])ccc1O ?
CendR NRP1 mod: 50*; Yeast superoxide: 96; AI-2 QS modul: 49; HIF activator: 7; T cruzi inh: -18; V-ATPase pH: -1

Results for O=C1COc2ccc(C(=O)COC(=O)c3ccc(F)cc3Cl)cc2N1 ?
CendR NRP1 mod: 5; Yeast superoxide: 93; V-ATPase pH: 0

What do the screens show for `CN1C[C@@H]2C(c3ccc(Cl)nc3)C3(c4ccccc4)CC2(C3)[C@H]1c1ccccc1` (stereo partly specified)?
CendR NRP1 mod: 23*; Yeast superoxide: 96; AI-2 QS modul: 7; HIF activator: 0; T cruzi inh: 18; V-ATPase pH: 2

What do the screens show for `O=S(=O)(Nc1ccc(Br)cc1)c1cccc(NS(=O)(=O)c2cccs2)c1`?
CendR NRP1 mod: 21*; V-ATPase pH: -5
